# What was measured:
# [1] = test system: Rattus norvegicus; experiment: Percent change in high-density lipoprotein cholesterol in hypercholesterolemic rats dosed at 100 mg/kg/day for 8 days; format: functional
# [2] = test system: Rattus norvegicus; experiment: Effect of compound on alanine aminotransferase (ALT) levels in 1st group of normal chow-fed male rats after a dose of 1 mg/kg/day; format: functional, organism-based
# Outline: (§1)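 Male Sprague–Dawley CD rats (60–80 g) on standard chow under a reversed 12 h light/dark cycle. Compound was suspended in 1.3% Tween 80/0.25% CMC and given as a single daily oral gavage dose for 4 days. Rats were fasted overnight and killed 24 h after the last dose. Serum ALT, AST, ALKP and LDH were read on a clinical analyzer. Weight gain was start versus end weight. Mean ± SEM, n = 6.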
# [3] = test system: Rattus norvegicus; experiment: Effect of compound on alkaline phosphatase (ALKP) levels in 3rd group of normal chow-fed male rats after a dose of 5 mg/kg/day; format: functional, organism-based; outline: as §1
# [4] = test system: Rattus norvegicus; experiment: Effect of compound on alkaline phosphatase (ALKP) levels in 5th group of normal chow-fed male rats after a dose of 20 mg/kg/day; format: functional, organism-based; outline: as §1
# [5] = test system: Rattus norvegicus; experiment: Effect of compound on alkaline phosphatase (ALKP) levels in 6th group of normal chow-fed male rats after a dose of 50 mg/kg/day; format: functional, organism-based; outline: as §1
# [6] = test system: Rattus norvegicus; experiment: Effect of compound on aspartate aminotransferase (AST) levels in 1st group of normal chow-fed male rats after a dose of 1 mg/kg/day; format: functional, organism-based; outline: as §1
# [7] = test system: Rattus norvegicus; experiment: Effect of compound on aspartate aminotransferase (AST) levels in 5th group of normal chow-fed male rats after a dose of 20 mg/kg/day; format: functional, organism-based; outline: as §1
# [8] = test system: Rattus norvegicus; experiment: Effect of compound on liver weight in 1st group of normal chow-fed male rats after a dose of 1 mg/kg/day; format: functional
# Outline: (§2)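 Male Sprague–Dawley CD rats, 60–80 g, on chow with a reverse 12 h light/dark cycle. Given one oral gavage dose daily for 4 days, suspended in 1.3% Tween 80/0.25% CMC. Fasted overnight and sacrificed 24 h after the last dose for blood and liver. Serum liver enzymes read on a clinical analyzer. Six per group, mean ± SEM.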
# [9] = test system: Rattus norvegicus; experiment: Effect of compound on high-density lipoprotein cholesterol levels in 5th group of normal chow-fed male rats after a dose of 20 mg/kg/day; format: functional, organism-based
# [10] = test system: Rattus norvegicus; experiment: Effect of compound on high-density lipoprotein cholesterol levels in 6th group of normal chow-fed male rats after a dose of 50 mg/kg/day; format: functional, organism-based
# [11] = test system: Rattus norvegicus; experiment: Effect of compound on serum apolipoprotein A1 concentration in chow-fed male rats at a dose of 100 mg/kg/day; format: functional, organism-based
# Outline: (§3)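 Separate dose-response study in male Sprague–Dawley CD rats, 60–80 g, on chow. Oral gavage once daily for 4 days in 1.3% Tween 80 / 0.25% CMC; fasted overnight, bled 24 h after last dose. Apo-A1 by ELISA with rabbit anti-rat primary, alkaline phosphatase-conjugated anti-rabbit IgG and p-nitrophenyl phosphate substrate. HDL-C by FPLC fractionation. Mean ± SEM, six per group.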
# [12] = test system: Rattus norvegicus; experiment: Effect of compound on serum high-density lipoprotein cholesterol concentration in chow-fed male rats at a dose of 50 mg/kg/day; format: functional, organism-based; outline: as §3
# [13] = test system: Rattus norvegicus; experiment: Effect of compound on thyroxine levels in 7th group of normal chow-fed male rats after a dose of 100 mg/kg/day; format: functional, organism-based
# Outline: (§4)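 Male Sprague–Dawley CD rats, 60–80 g, on standard chow with reverse 12 h light/dark cycle. One oral gavage dose daily for 4 days, suspended in 1.3% Tween 80 and 0.25% CMC. Fasted overnight; sacrificed 24 h after the last dose. Serum TC on clinical analyzer, lipoproteins by FPLC with cholesterol per fraction, T4 on analyzer. Mean ± SEM, six rats per group.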
# [14] = test system: Rattus norvegicus; experiment: Effect of compound on total plasma cholesterol levels in 2nd group of normal chow-fed male rats after a dose of 2 mg/kg/day; format: functional, organism-based; outline: as §4
# [15] = test system: Rattus norvegicus; experiment: Effect of compound on total plasma cholesterol levels in 3rd group of normal chow-fed male rats after a dose of 5 mg/kg/day; format: functional, organism-based; outline: as §4
# [16] = test system: Rattus norvegicus; experiment: Effect of compound on total plasma cholesterol levels in 6th group of normal chow-fed male rats after a dose of 50 mg/kg/day; format: functional, organism-based
# Outline: (§5)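 Male Sprague–Dawley CD rats (60–80 g) on Purina 5001 chow with a reverse 12 h light/dark cycle. Dosed once daily by oral gavage for 4 days, suspended in 1.3% Tween 80 / 0.25% CMC. Fasted overnight and bled 24 h after the last dose. Serum TC and glycerol-blanked TG measured enzymatically; VLDL-C by FPLC fractionation with cholesterol assay. n=6, mean ± SEM.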
# [17] = test system: Rattus norvegicus; experiment: Effect of compound on lactic dehydrogenase (LDH) levels in 5th group of normal chow-fed male rats after a dose of 20 mg/kg/day; format: functional, organism-based; outline: as §2
# [18] = test system: Rattus norvegicus; experiment: Effect of compound on lactic dehydrogenase (LDH) levels in 6th group of normal chow-fed male rats after a dose of 50 mg/kg/day; format: functional, organism-based; outline: as §2
# [19] = test system: Rattus norvegicus; experiment: Effect of compound on high-density lipoprotein cholesterol levels in 1st group of normal chow-fed male rats after a dose of 1 mg/kg/day; format: functional, organism-based
# [20] = test system: Rattus norvegicus; experiment: Effect of compound on very low-density lipoprotein cholesterol levels in 6th group of normal chow-fed male rats after a dose of 50 mg/kg/day; format: functional, organism-based; outline: as §5
# [21] = test system: Rattus norvegicus; experiment: Effect of compound on very low-density lipoprotein cholesterol levels in 3rd group of normal chow-fed male rats after a dose of 5 mg/kg/day; format: functional, organism-based; outline: as §5
# [22] = test system: Rattus norvegicus; experiment: Effect of compound on low-density lipoprotein cholesterol levels in 5th group of normal chow-fed male rats after a dose of 20 mg/kg/day; format: functional, organism-based; outline: as §4
# [23] = test system: Cricetinae gen. sp.; experiment: Effect of compound on thyroxine levels in 1st group of cholesterol-fed male hamsters at 3 mg/kg/day after 14 days of treatment; conditions: Mesocricetus auratus
# [24] = test system: Mesocricetus auratus; experiment: Effect of compound on gain in body weight in 3rd group of cholesterol-fed male hamsters at 30 mg/kg/day after 14 days of treatment
# [25] = test system: Cricetinae gen. sp.; experiment: Effect of compound on total plasma cholesterol levels in 2nd group of cholesterol-fed male hamsters at 10 mg/kg/day after 14 days of treatment; conditions: Mesocricetus auratus
# [26] = test system: Cricetinae gen. sp.; experiment: Effect of compound on total plasma cholesterol levels in 3rd group of cholesterol-fed male hamsters at 30 mg/kg/day after 14 days of treatment; conditions: Mesocricetus auratus
# [27] = test system: Cricetinae gen. sp.; experiment: Effect of compound on lactic dehydrogenase (LDH) levels in 1st group of cholesterol-fed male hamsters at 3 mg/kg/day after 14 days of treatment; conditions: Mesocricetus auratus
# [28] = test system: Cricetinae gen. sp.; experiment: Effect of compound on low-density lipoprotein cholesterol levels in 1st group of cholesterol-fed male hamsters at 3 mg/kg/day after 14 days of treatment; conditions: Mesocricetus auratus
# [29] = test system: Cricetinae gen. sp.; experiment: Effect of compound on very low-density lipoprotein cholesterol levels in 2nd group of cholesterol-fed male hamsters at 10 mg/kg/day after 14 days of treatment; conditions: Mesocricetus auratus
# [30] = test system: Cricetinae gen. sp.; experiment: Effect of compound on very low-density lipoprotein cholesterol levels in 4th group of cholesterol-fed male hamsters at 100 mg/kg/day after 14 days of treatment; conditions: Mesocricetus auratus
compound,measurement,setting,value
CCN1CC(=O)N(c2cc(Cl)ccc2C)C1=S,Change,[1],132%
same,Level,[2],61 U l-1
same,Level,[3],344 U l-1
same,Level,[4],385 U l-1
same,Level,[5],330 U l-1
same,Level,[6],216 U l-1
same,Level,[7],318 U l-1
same,Liver weight,[8],8.4 g
same,Serum level,[9],58 mg/dL
same,Serum level,[10],61 mg/dL
same,Serum level,[11],96.4 mg/dL
same,Serum level,[12],87.3 mg/dL
same,Serum level,[13],3.4 µg/dL
same,Serum level,[14],56 mg/dL
same,Serum level,[15],62 mg/dL
same,Serum level,[16],101 mg/dL
same,Level,[17],1140 U l-1
same,Level,[18],815 U l-1
same,Serum level,[19],38 mg/dL
same,Serum level,[20],6.5 mg/dL
same,Serum level,[21],3.9 mg/dL
same,Serum level,[22],8.5 mg/dL
same,Serum level,[23],5.8 µg/dL
same,Body weight,[24],8.2 g
same,Serum level,[25],370 mg/dL
same,Serum level,[26],372 mg/dL
same,Level,[27],1230 U l-1
same,Serum level,[28],178 mg/dL
same,Serum level,[29],102 mg/dL
same,Serum level,[30],81 mg/dL
